In ChEMBL document CHEMBL3351900, “Conjugation of a nonspecific antiviral sapogenin with a specific HIV fusion inhibitor: a promising strategy for discovering new antiviral therapeutics” (J Med Chem, 2014):
Calls of active or inactive are those of the source. The calls are words filed in the database; no cut-off is given here. Peptide text beside a SMILES is read from it. * marks the point of attachment. X3 = C=C(C)[C@@H]1CC[C@]2(C(=O)O)CC[C@]3(C)[C@H](CC[C@@H]4[C@@]5(C)CC[C@H](OC(=O)CCc6cn(CC(=O)*)nn6)C(C)(C)[C@@H]5CC[C@]43C)[C@@H]12; X11 = CCCc1cn(CC(=O)*)nn1; βAla = NCCC(=O)O

What was measured:
[1] = system: Human immunodeficiency virus 1; assay: Antiviral activity against HIV1 3B infected in human MT2 cells assessed as inhibition of viral p24 antigen production by ELISA; format: functional, organism-based; details: Human immunodeficiency virus 1, 3B
In short: (§1)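 MT-2 cells (1 × 10⁴) infected with 100 TCID₅₀ virus with or without peptides at graded concentrations. Culture supernatants collected on day 4 postinfection; p24 antigen quantified by ELISA. Percent inhibition and EC₅₀ calculated; tested in triplicate, mean ± standard deviation.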

[2] = Cytotoxicity against human MT2 cells after 4 days by XTT assay; format: cell-based
In short: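 MT-2 cells (5 × 10⁵/mL) mixed with equal volumes of graded conjugate concentrations and held at 37 °C for 4 days. XTT (1 mg/mL) with 0.02 μM phenazine methosulfate added for 4 h, then A450 read. CC50 calculated from the dose–response.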

[3] = system: Human immunodeficiency virus 1; assay: Antiviral activity against HIV1 BaL infected in human […] cells assessed as inhibition of viral replication; format: functional, organism-based; details: Human immunodeficiency virus 1, BaL; in short: as §1
[4] = Selectivity index, ratio of CC50 for human MT2 cells to EC50 for HIV1 3B infected in human MT2 cells; format: toxicity, cell-based; details: read-out: Ratio CC50/EC50
[5] = target: GP41 (Human immunodeficiency virus 1) (UniProt Q76270); assay: Ratio of EC50 for HIV1 gp41-induced cell-cell fusion between viral envelope expressing human HL2/3 cells to CD4/CCR5 receptor expressing TZM-bl cells with wash out to EC50 for HIV1 gp41-induced cell-cell fusion between viral envelope expressing human HL2/3 cells to CD4/CCR5 receptor expressing TZM-bl cells; format: cell-based
In short: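 Peptides preincubated with TZM-bl cells at 37 °C for 1 h, with or without washing away unbound peptide. EC50 compared between washed and unwashed cells, giving the n-fold change. Triplicates, mean ± SD.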

[6] = target: GP41 (Human immunodeficiency virus 1) (UniProt Q76270); assay: Inhibition of HIV1 gp41 NHR assessed as inhibition of 6HB formation by FRET assay
In short: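 FRET competition assay. A bpy-labelled 31-mer NHR pocket peptide is trimerized by Fe(II) into env2.0, which quenches the Lucifer-yellow-tagged CP2 probe. Displacement of the probe raises fluorescence. Used 7 μM binding sites (three per trimer) and 1 μM CP2-LY.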

[7] = system: Human immunodeficiency virus 1; assay: Antiviral activity against T20-sensitive HIV1 NL4-3 harboring gp41 D36G mutant infected in human MT2 cells; format: functional, organism-based; in short: as §1
[8] = system: Human immunodeficiency virus 1; assay: Antiviral activity against T20-resistant HIV1 NL4-3 harboring gp41 D36G/V38A mutant infected in human MT2 cells; format: functional, organism-based; in short: as §1
[9] = system: Human immunodeficiency virus 1; assay: Antiviral activity against T20-resistant HIV1 NL4-3 harboring gp41 D36G/V38A/N42D mutant infected in human MT2 cells; format: functional, organism-based; in short: as §1
[10] = system: Human immunodeficiency virus 1; assay: Antiviral activity against T20-resistant HIV1 NL4-3 harboring gp41 D36G/N42T/N43K mutant infected in human MT2 cells; format: functional, organism-based; in short: as §1
[11] = system: Human immunodeficiency virus 1; assay: Antiviral activity against T20-resistant HIV1 NL4-3 harboring gp41 D36G/V38E/N42S mutant infected in human MT2 cells; format: functional, organism-based; in short: as §1
[12] = system: Human immunodeficiency virus 1; assay: Antiviral activity against T20-resistant HIV1 NL4-3 harboring gp41 D36G/V38A/N42T mutant infected in human MT2 cells; format: functional, organism-based; in short: as §1
[13] = system: Human immunodeficiency virus 1; assay: Ratio of EC50 for T20-resistant HIV1 NL4-3 harboring gp41 D36G/V38A mutant infected in human MT2 cells to EC50 for T20-sensitive HIV1 NL4-3 harboring gp41 D36G mutant infected in human MT2 cells; format: functional
In short: (§2)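 MT-2 cells (1 × 10⁴) infected with 100 TCID₅₀ of HIV-1 NL4-3 gp41 mutant virus with or without peptide at graded concentrations. Culture supernatants collected on day 4 postinfection and p24 antigen measured by ELISA. Percent inhibition and EC₅₀ calculated, triplicate, mean ± standard deviation. Fold change = EC₅₀ against each mutant divided by EC₅₀ against the D36G strain.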

[14] = system: Human immunodeficiency virus 1; assay: Ratio of EC50 for T20-resistant HIV1 NL4-3 harboring gp41 D36G/V38A/N42D mutant infected in human MT2 cells to EC50 for T20-sensitive HIV1 NL4-3 harboring gp41 D36G mutant infected in human MT2 cells; format: functional; in short: as §2
[15] = system: Human immunodeficiency virus 1; assay: Ratio of EC50 for T20-resistant HIV1 NL4-3 harboring gp41 D36G/N42T/N43K mutant infected in human MT2 cells to EC50 for T20-sensitive HIV1 NL4-3 harboring gp41 D36G mutant infected in human MT2 cells; format: functional; in short: as §2
[16] = system: Human immunodeficiency virus 1; assay: Ratio of EC50 for T20-resistant HIV1 NL4-3 harboring gp41 D36G/V38E/N42S mutant infected in human MT2 cells to EC50 for T20-sensitive HIV1 NL4-3 harboring gp41 D36G mutant infected in human MT2 cells; format: functional; in short: as §2
[17] = system: Human immunodeficiency virus 1; assay: Ratio of EC50 for T20-resistant HIV1 NL4-3 harboring gp41 D36G/V38A/N42T mutant infected in human MT2 cells to EC50 for T20-sensitive HIV1 NL4-3 harboring gp41 D36G mutant infected in human MT2 cells; format: functional; in short: as §2
Rattus norvegicus [18] = assay: AUC (0 to t) in rat at 4 mg/kg, iv administered as single dose; format: ADME, organism-based, Plasma; parameters: dose 4 mg/kg, route intravenous; details: in vivo
In short: (§3)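 Rats given one intravenous dose of 4 mg/kg. Peptide measured in plasma over time. Parameters (AUC(0−t), MRT(0−t), t1/2, Vd, Cmax) derived by model-independent analysis.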

Rattus norvegicus [19] = assay: Half life in rat at 4 mg/kg, iv at 4 mg/kg, iv administered as single dose; format: ADME, organism-based; details: in vivo; in short: as §3
[20] = Volume of distribution in rat at 4 mg/kg, iv administered as single dose; format: ADME, organism-based; parameters: dose 4 mg/kg, route intravenous; details: in vivo; in short: as §3
Rattus norvegicus [21] = assay: Cmax in rat at 4 mg/kg, iv administered as single dose; format: ADME, organism-based; parameters: dose 4 mg/kg, route intravenous; details: in vivo; in short: as §3
[22] = Half life in rat liver homogenate at 8 ug/ml; format: ADME, tissue-based
[23] = Half life of the compound at 8 ug/ml by proteinase K digestion assay; format: ADME
[24] = Half life in rat kidney homogenate at 8 ug/ml; format: ADME, tissue-based

Molecule: C=C(C)[C@@H]1CC[C@]2(C(=O)O)CC[C@]3(C)[C@H](CC[C@@H]4[C@@]5(C)CC[C@H](OC(=O)CCc6cn(CC(=O)NCCC(=O)N[C@@H](CC(N)=O)C(=O)N[C@@H](CC(N)=O)C(=O)N[C@@H](Cc7ccc(O)cc7)C(=O)N[C@H](C(=O)N[C@@H](CO)C(=O)N[C@@H](CC(C)C)C(=O)N[C@H](C(=O)N[C@@H](Cc7cnc[nH]7)C(=O)N[C@@H](CO)C(=O)N[C@@H](CC(C)C)C(=O)N[C@H](C(=O)N[C@@H](CCC(=O)O)C(=O)N[C@@H](CCC(=O)O)C(=O)N[C@@H](CO)C(=O)N[C@@H](CCC(N)=O)C(=O)N[C@@H](CC(N)=O)C(=O)N[C@@H](CCC(N)=O)C(=O)N[C@@H](CCC(N)=O)C(=O)N[C@@H](CCC(=O)O)C(=O)N[C@@H](CCCCN)C(=O)N[C@@H](CC(N)=O)C(=O)N[C@@H](CCC(=O)O)C(=O)N[C@@H](CCC(N)=O)C(=O)N[C@@H](CCC(=O)O)C(=O)N[C@@H](CC(C)C)C(=O)N[C@@H](CC(C)C)C(N)=O)[C@@H](C)CC)[C@@H](C)CC)[C@@H](C)O)nn6)C(C)(C)[C@@H]5CC[C@]43C)[C@@H]12 ({X3-βAla}-NNYTSLIHSLIEESQNQQEKNEQELL-NH2)
- EC50 [1]: 133 nM
- CC50 at 96 h [2]: > 25000 nM
- EC50 [3]: 98 nM
- selectivity ratio [4]: > 187
- Ratio EC50 [5]: > 85

Molecule: CCCc1cn(CC(=O)NCCC(=O)N[C@@H](CC(N)=O)C(=O)N[C@@H](CC(N)=O)C(=O)N[C@@H](Cc2ccc(O)cc2)C(=O)N[C@H](C(=O)N[C@@H](CO)C(=O)N[C@@H](CC(C)C)C(=O)N[C@H](C(=O)N[C@@H](Cc2cnc[nH]2)C(=O)N[C@@H](CO)C(=O)N[C@@H](CC(C)C)C(=O)N[C@H](C(=O)N[C@@H](CCC(=O)O)C(=O)N[C@@H](CCC(=O)O)C(=O)N[C@@H](CO)C(=O)N[C@@H](CCC(N)=O)C(=O)N[C@@H](CC(N)=O)C(=O)N[C@@H](CCC(N)=O)C(=O)N[C@@H](CCC(N)=O)C(=O)N[C@@H](CCC(=O)O)C(=O)N[C@@H](CCCCN)C(=O)N[C@@H](CC(N)=O)C(=O)N[C@@H](CCC(=O)O)C(=O)N[C@@H](CCC(N)=O)C(=O)N[C@@H](CCC(=O)O)C(=O)N[C@@H](CC(C)C)C(=O)N[C@@H](CC(C)C)C(N)=O)[C@@H](C)CC)[C@@H](C)CC)[C@@H](C)O)nn1 ({X11-βAla}-NNYTSLIHSLIEESQNQQEKNEQELL-NH2)
- inhibition [6]: inactive

Molecule: enfuvirtide
- EC50 [7]: 40.6 nM
- EC50 [8]: > 2000 nM
- EC50 [9]: > 2000 nM
- EC50 [10]: > 2000 nM
- EC50 [11]: > 2000 nM
- EC50 [12]: > 2000 nM
- Ratio EC50 [13]: >50
- Ratio EC50 [14]: >50
- Ratio EC50 [15]: >50
- Ratio EC50 [16]: >50
- Ratio EC50 [17]: >50
- AUCt (Rattus norvegicus [18]): 26900 ng·h/mL
- t1/2 (Rattus norvegicus [19]): 131 min
- Vd [20]: 0.44 L/kg
- Cmax (Rattus norvegicus [21]): 25500 ng/mL
- half-life at 8 ug/ml [22]: 31 min
- half-life at 8 ug/ml [23]: 19.4 min
- half-life at 8 ug/ml [24]: 16.9 min
- EC50 [1]: 10.9 nM
- CC50 at 96 h [2]: > 25000 nM
- EC50 [3]: 2.88 nM
- selectivity ratio [4]: > 2290
- Ratio EC50 [5]: 39
